Screening results (PubChem BioAssay)
Rows were chosen to be rich in hits. Some 1.7% of all compounds tested hit in one or more screens of this group.
STEP inh: blocks human striatal-enriched tyrosine phosphatase. inhibition, % at 20 µM. P54829. 0.25% of 360,000 active. AID 588621. recombinant STEP, OMFP fluorogenic substrate, fluorescence;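 active means inhibition at 20 µM, scaled per plate between control wells, above about 37%, limit read from the data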
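Material: STEP (striatal-enriched tyrosine phosphatase) enzyme, cell-free | Medium: 50 mM Bis-Tris pH 6.0 with 2.5 mM DTT and 0.005% Tween 20 | Read-out: Percent inhibition scaled to no-enzyme and uninhibited-enzyme controls, plate-pattern corrected | Signal: Fluorescence read at 480 nm ex / 540 nm em | Times: 20 min reaction, room temperature, in the dark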
LMPTP block: blocks human LMPTP phosphatase; P24666; 0.22% of 360,000 active; inhibition, % at 20 µM; recombinant LMPTP-A, OMFP fluorogenic substrate, fluorescence intensity; AID 651560;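 active means compounds that cut the enzyme signal by at least half of the control window in the single-dose screen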
Target sequence (P24666 whole entry, looked up): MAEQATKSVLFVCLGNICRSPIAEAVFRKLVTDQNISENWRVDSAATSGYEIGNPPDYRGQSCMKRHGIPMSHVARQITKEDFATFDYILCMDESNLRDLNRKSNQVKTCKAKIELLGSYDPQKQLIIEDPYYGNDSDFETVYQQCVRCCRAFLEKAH
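Test system – LMPTP-A enzyme · Amount – LMPTP-A at 0.625 nM final in the reaction · Buffer or medium – Bis-Tris pH 6.0, DTT, detergent · Reagent – OMFP 400 µM · Doses – single 20 µM dose · Schedule – reaction 50 min, room temperature, dark · Detection – fluorescence intensity of OMFP turnover product · Evaluation – percent inhibition versus substrate-only and uninhibited controls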
SUMO1-SIM PPI: alters human SUMO1 binding to SIM partners; P63165; SUMO1 binding to a labelled peptide, TR-FRET, 1 h; inhibition, % at 20 µM; 0.33% of 360,000 active; in the data active means inhibition above about 37%
Target sequence (P63165 whole entry, looked up): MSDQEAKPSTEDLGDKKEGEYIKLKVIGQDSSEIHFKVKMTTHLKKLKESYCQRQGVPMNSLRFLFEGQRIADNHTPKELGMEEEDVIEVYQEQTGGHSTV
Scp1 inh: inhibitors of human Scp-1 phosphatase | Recombinant Scp1, phosphopeptide, malachite green phosphate absorbance | Q9GZU7 | 0.88% of 340,000 active | AID 493091 | inhibition, % at 20 µM;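 active means inhibition above about 50% at 20 µM, limit read from the data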
Target sequence (Q9GZU7 76-261 limits assumed): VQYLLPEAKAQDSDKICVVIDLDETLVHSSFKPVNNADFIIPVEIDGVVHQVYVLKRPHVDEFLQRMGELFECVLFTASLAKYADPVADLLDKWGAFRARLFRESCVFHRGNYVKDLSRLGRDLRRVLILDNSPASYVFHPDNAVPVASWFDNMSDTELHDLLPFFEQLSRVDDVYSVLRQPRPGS
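Assay system: SCP-1 catalytic fragment, aa 76-261 | Buffer or medium: Tris acetate buffer pH 5.5 with MgCl2 and Tween-20 | Compound: One concentration, 20 µM, with 1.0% DMSO | Also added: Phospho 17-mer peptide substrate | Signal: Absorbance at 630 nm | Incubation: 45 min enzyme reaction at room temperature | Measure: % inhibition of SCP-1 phosphate liberation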
DNMT1 inh: DNMT1 (human) enzyme inhibition | P26358 | DNMT1 molecular beacon, Hinp1I cleavage, fluorescence | inhibition (reported as % activation of signal), % at 10 µM | 0.83% of 360,000 active | AID 588458; in the data active means inhibition above about 50%
Numbers stand for hits.

COc1cc(/C=N/NC(=O)c2cc(O)cc(O)c2)ccc1OC(=O)c1ccccc1 was read as STEP inh 67.0, LMPTP block inactive, SUMO1-SIM PPI inactive, Scp1 inh 62.1 and DNMT1 inh 76.8.
Screening CCc1ccc(S(=O)(=O)/N=C2/C=C(Sc3ncn[nH]3)C(=O)c3ccccc32)cc1 returned STEP inh inactive, LMPTP block inactive, SUMO1-SIM PPI 94.4, Scp1 inh inactive and DNMT1 inh 73.0.
Screening C/C(N)=C(/C#N)C(=O)CSc1nc2ccccc2c(=O)n1Cc1ccc(F)cc1 returned STEP inh inactive, LMPTP block inactive, SUMO1-SIM PPI inactive, Scp1 inh 73 and DNMT1 inh inactive.
COc1ccc(C2=CC3=C(Br)C(=O)C(C)(OC(=O)C4CCCC4)C(=O)C3=CO2)cc1 (stereo unspecified) was read as STEP inh inactive, LMPTP block inactive, SUMO1-SIM PPI 56, Scp1 inh inactive and DNMT1 inh inactive.
Screening Cc1n[nH]c(C)c1CCc1nc2c3ccccc3nc(SCC(N)=O)n2n1 returned STEP inh inactive, LMPTP block inactive, SUMO1-SIM PPI inactive, Scp1 inh inactive and DNMT1 inh inactive.
`Cc1ccc(C(=O)N2CCOCC2)cc1S(=O)(=O)N1CCCCC1` gave STEP inh inactive, LMPTP block inactive, SUMO1-SIM PPI inactive, Scp1 inh inactive and DNMT1 inh inactive.
CCn1c(SCC(=O)OC)nc2sc3c(c2c1=O)CC(C)(C)OC3 was read as STEP inh inactive, LMPTP block inactive, SUMO1-SIM PPI inactive, Scp1 inh inactive and DNMT1 inh inactive.
O=C1NC(=O)/C(=C/c2ccc(-c3cccc([N+](=O)[O-])c3)o2)S1 was read as STEP inh inactive, LMPTP block inactive, SUMO1-SIM PPI 55.4, Scp1 inh inactive and DNMT1 inh inactive.
Screening COc1ccc(NC(=O)CCCN2C(=O)/C(=C\c3ccco3)SC2=S)cc1 returned STEP inh inactive, LMPTP block inactive, SUMO1-SIM PPI inactive, Scp1 inh inactive and DNMT1 inh inactive.
Screening O=C(C[C@H]1C/C=C\C[C@@H](Cc2ccc(F)cc2)C(=O)O[C@@H](c2ccccc2)CNC1=O)N[C@@H](CO)Cc1ccccc1 returned STEP inh inactive, LMPTP block inactive, SUMO1-SIM PPI inactive, Scp1 inh inactive and DNMT1 inh inactive.
O=C(CCN1C(=O)S/C(=C\c2ccc(F)cc2)C1=O)Nc1ccc(O)cc1C(=O)O was read as STEP inh inactive, LMPTP block inactive, SUMO1-SIM PPI inactive, Scp1 inh inactive and DNMT1 inh inactive.
`CCCCCn1c(N)c(-c2nc3ccccc3s2)c2c([N+](=O)[O-])nn(C)c(=O)c21` gave STEP inh inactive, LMPTP block inactive, SUMO1-SIM PPI inactive, Scp1 inh inactive and DNMT1 inh inactive.
For COc1ccc(N(C(C)=O)c2nc3ccccc3[nH]2)cc1 the results were STEP inh inactive, LMPTP block inactive, SUMO1-SIM PPI inactive, Scp1 inh inactive and DNMT1 inh inactive.
For CN1CCN(C(=O)c2sc(=S)n(-c3ccccc3)c2N)CC1 the results were STEP inh 96, LMPTP block inactive, SUMO1-SIM PPI inactive, Scp1 inh inactive and DNMT1 inh inactive.
`COc1ccc(OCC(=O)Nc2cccc(-c3nc4ccccc4o3)c2)cc1` gave STEP inh inactive, LMPTP block inactive, SUMO1-SIM PPI inactive, Scp1 inh inactive and DNMT1 inh inactive.
Cc1cccc(N(Cc2ccccc2)C(=O)CSC(C)C(=O)Nc2cc(C)on2)c1 (stereo unspecified) was read as STEP inh inactive, LMPTP block inactive, SUMO1-SIM PPI inactive, Scp1 inh inactive and DNMT1 inh inactive.
Screening O=C(/C=C\Nc1ccc2c(c1)OCO2)c1cccs1 returned STEP inh inactive, LMPTP block inactive, SUMO1-SIM PPI inactive, Scp1 inh inactive and DNMT1 inh inactive.
N#Cc1ccc2sn(-c3ccccc3)c(=O)c2c1 was read as STEP inh inactive, LMPTP block inactive, SUMO1-SIM PPI inactive and DNMT1 inh inactive.
COc1ccccc1-c1c(C#N)c(N)nc2c1CCc1ccccc1-2 was read as STEP inh inactive, LMPTP block inactive, SUMO1-SIM PPI 36, Scp1 inh inactive and DNMT1 inh inactive.
